# According to ChEMBL document CHEMBL1137782, “Identification of peptide substrate and small molecule inhibitors of testis-specific serine/threonine kinase1 (TSSK1) by the developed assays” (J Med Chem, 2009):
# T1: Testis-specific serine/threonine-protein kinase 1 (Homo sapiens) (UniProt Q9BXA7)
# T1 sequence (whole entry): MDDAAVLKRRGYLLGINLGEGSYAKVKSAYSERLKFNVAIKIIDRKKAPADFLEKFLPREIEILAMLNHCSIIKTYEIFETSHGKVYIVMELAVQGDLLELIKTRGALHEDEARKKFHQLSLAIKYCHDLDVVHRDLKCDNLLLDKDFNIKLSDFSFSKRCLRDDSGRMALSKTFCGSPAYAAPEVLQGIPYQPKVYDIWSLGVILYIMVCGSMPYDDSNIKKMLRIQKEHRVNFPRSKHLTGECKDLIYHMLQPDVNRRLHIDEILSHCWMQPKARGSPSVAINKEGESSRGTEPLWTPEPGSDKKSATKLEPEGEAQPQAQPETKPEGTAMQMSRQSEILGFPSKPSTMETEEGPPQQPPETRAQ
# T2: Testis-specific serine/threonine-protein kinase 1 (Homo sapiens, UniProt Q9BXA7)
# T2 sequence (Q9BXA7 whole entry): T1 sequence (whole entry)
# B1: Testis-specific serine/threonine-protein kinase 1 (Homo sapiens), Q9BXA7 (protein)
# chain: T1 sequence (whole entry)
# How the values were obtained:
# [1] = biological target: T1, Testis-specific serine/threonine-protein kinase 1 (Homo sapiens); assay: Inhibition of TSSK1-catalyzed phosphorylation of AALVRQMSVAFFFK substrate at 20 uM by luminescent kinase assay
# Method in brief: (§1)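 Luminescent Kinase-Glo read-out of ATP left after reaction. Buffer 40 mM Tris-HCl, 20 mM MgCl2, 0.1 mg/mL BSA, 2 mM DTT. Final 0.5 μg/well TSSK1, 10 μM Pep8 peptide, 1.5 μM ATP. Incubated 2 h at 37 °C, then an equal volume of Kinase-Glo added for 10 min at room temperature before luminescence (RLU) reading. Controls lacked peptide or lacked TSSK1; staurosporine 100 μM as positive control.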
# [2] = biological target: T2, Testis-specific serine/threonine-protein kinase 1; assay: Inhibition of TSSK1-catalyzed phosphorylation of AALVRQMSVAFFFK substrate by luminescent kinase assay; method in brief: as §1
# [3] = biological target: T2, Testis-specific serine/threonine-protein kinase 1; assay: Inhibition of TSSK1-catalyzed phosphorylation of AALVRQMSVAFFFK substrate by LC-MS based HTP assay in presence of Pep8-(O2)
# Method in brief: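 TSSK1 reaction at final 75 ng/well enzyme, 10 μM Pep8, 25 μM ATP in Tris-HCl/MgCl2/BSA/DTT buffer, 90 min at 37 °C. Acetonitrile quench carried 7 μM sulfone internal standard Pep8-P(O2). After 15000g spin, C18 HPLC-MS analysis. Pep8-P concentration calculated from its peak area relative to the internal standard using a normalization factor, and IC50 derived from that.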
# [4] = biological target: T2, Testis-specific serine/threonine-protein kinase 1; assay: Inhibition of TSSK1-catalyzed phosphorylation of AALVRQMSVAFFFK substrate by LC-MS based HTP assay in absence of Pep8-(O2)
# Method in brief: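 End-point LC-MS read-out of phosphorylated Pep8 (Pep8-P). Reaction in 40 mM Tris-HCl, 20 mM MgCl2, 0.1 mg/mL BSA, 2 mM DTT with final 75 ng/well TSSK1, 10 μM Pep8, 25 μM ATP, run 90 min at 37 °C. Quenched with acetonitrile, spun 15000g 10 min, then analysed by C18 HPLC-MS using formic acid/acetonitrile gradient. IC50 taken from Pep8-P peak area with no internal standard.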
# [5] = substrate: CSCC[C@H](NC(=O)[C@H](CCC(N)=O)NC(=O)[C@H](CCCNC(=N)N)NC(=O)[C@@H](NC(=O)[C@H](CC(C)C)NC(=O)[C@H](C)NC(=O)[C@H](C)N)C(C)C)C(=O)N[C@@H](CO)C(=O)N[C@H](C(=O)N[C@@H](C)C(=O)N[C@@H](Cc1ccccc1)C(=O)N[C@@H](Cc1ccccc1)C(=O)N[C@@H](Cc1ccccc1)C(=O)N[C@@H](CCCCN)C(=O)O)C(C)C; assay: (§2) Activity at TSSK1 by Michaelis-Menten plot
# Method in brief: (§3)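 Enzyme time courses quantified phosphorylated Pep8 by LC-MS. ATP was varied 3.13–200 μM with Pep8 at 30 μM, or Pep8 0–40 μM with ATP at 200 μM. Reactions were quenched with acetonitrile containing 7 μM sulfone internal standard. Initial velocities were taken in duplicate and fitted to Michaelis-Menten by nonlinear least squares.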
# [6] = substrate: Nc1ncnc2c1ncn2[C@@H]1O[C@H](COP(=O)(O)OP(=O)(O)OP(=O)(O)O)[C@@H](O)[C@H]1O; assay: as §2; method in brief: as §3
Molecule,inhibition [1],IC50 [3],further results
C=CC(=O)Oc1cc(O)c2c(CCC)cc(=O)oc2c1,> 40%,,
CCc1cc(=O)oc2cc3c(c(O)c12)C(=O)CC(C)O3 (stereo not drawn),> 40%,,
O=c1oc2cc(O)cc(O)c2c2c1CCCC2,> 40%,,
CCCc1c(Cl)c(=O)oc2cc(O)cc(O)c12,> 40%,,
O=C(c1ccc(-c2ccc(C(=O)C(O)O)cc2)cc1)C(O)O,> 40%,,IC50 [2]: 43.2 µM
CC(C)c1nc2cc3c(cc2[nH]c1=O)nc(-c1ccc(C(=O)O)cc1)n3CCCc1ccccc1,,38 µM,
CCCCCCCn1c(-c2ccc(O)c(O)c2)nc2cc3[nH]c(=O)c(C(C)C)nc3cc21,,72 µM,
Cc1c(Cc2ccccc2)c(=O)oc2cc(O)cc(O)c12,> 40%,,
O=C(c1ccc(-c2ccc(C(=O)C(O)S(=O)(=O)O)cc2)cc1)C(O)S(=O)(=O)O (stereo not drawn),,19.1 µM,IC50 [2]: 24.8 µM; IC50 [4]: 14.4 µM
CCCc1cc(=O)oc2cc3c(c(O)c12)C(=O)CC(C)O3 (stereo not drawn),> 40%,,IC50 [2]: 38.7 µM
CC(C)C[C@H](CC(=O)N[C@H](CCC(N)=O)C(=O)O)NC(=O)c1cc(Cl)ccc1N,> 40%,,
CC(=O)Nc1ccc(-c2nc3cc4[nH]c(=O)c(C)nc4cc3n2CCCc2ccccc2)cc1,,98 µM,
B1,,,Km [5]: 25.2 µM; Km [6]: 50.5 µM
